Assay results reported in ChEMBL document CHEMBL4602651, “Development of selective mono or dual PROTAC degrader probe of CDK isoforms” (Eur J Med Chem, 2020).
Active and inactive are the calls of the source. No cut-off for these calls is given here.

How the values were obtained:
[1] = biological target: T1, Protein cereblon/Cyclin-dependent kinase 2/Cyclin-dependent kinase 9 (Homo sapiens, UniProt P24941+P50750+Q96SW2); assay: Protac activity at CRBN/CDK2/CDK9 in AR-negative human PC3 cells assessed as CDK2 degradation at 250 nM preincubated with FN-1501 for 2 hrs and measured after 8 hrs by Western blot analysis; format: cell-based; conditions: PC-3
Method in brief: (§1)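 PC-3 cells pretreated 2 h with 5 µM DMSO, FN-1501, pomalidomide or MG-132, then exposed to degrader at 250 nM for 8 h. Lysates probed for CDK2 and CDK9, β-tubulin as loading control. 50 µg protein per lane, 10% SDS-PAGE, chemiluminescent detection.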

[2] = biological target: T1, Protein cereblon/Cyclin-dependent kinase 2/Cyclin-dependent kinase 9; assay: Protac activity at CRBN/CDK2/CDK9 in human HCT116 cells assessed as CDK2 degradation at 0.25 to 10 uM after 12 hrs by Westernblot analysis; format: cell-based; conditions: HCT-116
Method in brief: (§2)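 22Rv1, HCT-116 (RPMI 1640, 10% FBS) and MCF-7 cells treated with degrader at indicated concentrations for 12 h. CDK2 and CDK9 blotted with β-tubulin loading control.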

[3] = biological target: T1, Protein cereblon/Cyclin-dependent kinase 2/Cyclin-dependent kinase 9; assay: Protac activity at CRBN/CDK2/CDK9 in human MCF7 cells assessed as CDK9 degradation at 0.25 to 10 uM after 12 hrs by Westernblot analysis; format: cell-based; method in brief: as §2
[4] = system: PC-3; assay: Antiproliferative activity against AR-negative human PC3 cells assessed as reduction in cell viability after 5 days by CCK8 assay; format: functional, cell-based; conditions: PC-3, 120 h
Method in brief: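 Cells seeded at 3 × 10^3 per well for 24 h, then dosed in 10-point, 3-fold serial dilution from 10 µM. CCK-8 added after 5 days, 4 h at 37 °C, absorbance at 450 nm. IC50 averaged from three separate determinations (at least two independent runs, duplicate wells). PC-3 grown in DMEM/F12 (1:1), LO2 in RPMI 1640, both with 10% FBS.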

[5] = biological target: T1, Protein cereblon/Cyclin-dependent kinase 2/Cyclin-dependent kinase 9; assay: Protac activity at CRBN/CDK2/CDK9 in human MCF7 cells assessed as CDK2 degradation at 0.25 to 10 uM after 12 hrs by Westernblot analysis; format: cell-based; method in brief: as §2
[6] = biological target: T1, Protein cereblon/Cyclin-dependent kinase 2/Cyclin-dependent kinase 9; assay: Protac activity at CRBN/CDK2/CDK9 in AR-negative human PC3 cells assessed as induction of CDK2 protein degradation at 500 nM after 4 hrs by Western blot analysis; format: cell-based; conditions: PC-3
Method in brief: (§3)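 PC-3 cells treated with 500 nM degrader for varying times. Lysates blotted for CDK2, CDK4, CDK6, CDK9, c-Myc and Mcl-1, each at 1/1000 primary antibody, with β-tubulin reference and chemiluminescent detection.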

[7] = biological target: T1, Protein cereblon/Cyclin-dependent kinase 2/Cyclin-dependent kinase 9; assay: Protac activity at CRBN/CDK2/CDK9 in AR-negative human PC3 cells assessed as reduction in c-Myc protein expression at 500 nM measured after 2 to 24 hrs by Western blot analysis; format: cell-based; conditions: PC-3; method in brief: as §3
[8] = biological target: CDK9/cyclin T1 (Homo sapiens, UniProt P50750); assay: Inhibition of tracer K10 binding to NanoLuc-CDK9/Cyclin T1 (unknown origin) expressed in human HEK293 cells after 1 hr in presence of ATP by NanoBRET assay; format: cell-based
Method in brief: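 Cell-based target engagement run by a contract lab. HEK293 cells pretreated with NanoBRET Tracer K-10, then exposed to compound for 1 h with 10 µM ATP, and BRET signal read. 10-point, 3-fold dilutions from 1 µM. Staurosporine reference used 4-fold dilutions from 20 µM. IC50 from sigmoidal dose-response fit.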

[9] = biological target: T1, Protein cereblon/Cyclin-dependent kinase 2/Cyclin-dependent kinase 9; assay: Protac activity at CRBN/CDK2/CDK9 in AR-negative human PC3 cells assessed as induction of CDK9 protein degradation at 500 nM after 4 hrs by Western blot analysis relative to control; format: cell-based; conditions: PC-3; method in brief: as §3
[10] = system: PC-3; assay: Induction of cell cycle arrest in human PC3 cells assessed as accumulation at G0/G1 phase at 1 uM after 48 hrs by propidium iodide staining based flow cytometry (reference value: 59.80%); format: functional
[11] = biological target: T1, Protein cereblon/Cyclin-dependent kinase 2/Cyclin-dependent kinase 9; assay: Protac activity at CRBN/CDK2/CDK9 in AR-negative human PC3 cells assessed as induction of CDK9 protein degradation at 30 uM after 12 hrs by Western blot analysis; format: cell-based; conditions: PC-3
Method in brief: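 PC-3 cells (5 × 10^5 per well) treated 12 h at single concentrations (50 nM, 500 nM, 1, 5 or 30 µM). RIPA lysates (50 µg) run on 10% SDS-PAGE and immunoblotted for CDK2, CDK5, CDK9 with β-tubulin loading control, then detected by chemiluminescence. Band intensities quantified densitometrically.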

[12] = biological target: T1, Protein cereblon/Cyclin-dependent kinase 2/Cyclin-dependent kinase 9; assay: Protac activity at CRBN/CDK2/CDK9 in AR-negative human PC3 cells assessed as induction of CDK2 protein degradation after 24 hrs by Western blot analysis; format: cell-based
Method in brief: (§4)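 PC-3 cells exposed to a degrader concentration series, then immunoblotted for CDK2 and CDK9 versus β-tubulin. The figure legend gives 24 h exposure. DC50 taken as mean of 2 determinations from densitometry.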

[13] = biological target: T1, Protein cereblon/Cyclin-dependent kinase 2/Cyclin-dependent kinase 9; assay: Protac activity at CRBN/CDK2/CDK9 in AR-negative human PC3 cells assessed as CDK9 degradation at 250 nM preincubated with proteasome inhibitor MG132 for 2 hrs and measured after 8 hrs by Western blot analysis; format: cell-based; conditions: PC-3; method in brief: as §1
[14] = biological target: T1, Protein cereblon/Cyclin-dependent kinase 2/Cyclin-dependent kinase 9; assay: Protac activity at CRBN/CDK2/CDK9 in AR-negative human PC3 cells assessed as reduction in Mcl-1 protein expression at 500 nM measured after 2 to 24 hrs by Western blot analysis; format: cell-based; conditions: PC-3; method in brief: as §3
[15] = system: PC-3; assay: Antiproliferative activity against AR-negative human PC3 cells at 2 uM after 24 hrs by CFSE dye based flow cytometry; format: functional, cell-based
Method in brief: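 PC-3 cells treated 24 h at 2 µM alongside DMSO control. Single-cell suspension labelled with CFSE (final 5 µM) for 15 min at room temperature in the dark, then proliferation read by flow cytometry.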

[16] = system: PC-3; assay: Induction of cell cycle arrest in human PC3 cells assessed as accumulation at G2/M phase at 250 nM after 48 hrs by propidium iodide staining based flow cytometry (reference value: 22.24%); format: functional
[17] = system: PC-3; assay: Induction of cell cycle arrest in human PC3 cells assessed as accumulation at G2/M phase at 3 uM after 48 hrs by propidium iodide staining based flow cytometry (reference value: 22.24%); format: functional
[18] = system: PC-3; assay: Induction of cell cycle arrest in human PC3 cells assessed as accumulation at S phase at 3 uM after 48 hrs by propidium iodide staining based flow cytometry (reference value: 17.96%); format: functional
[19] = biological target: T1, Protein cereblon/Cyclin-dependent kinase 2/Cyclin-dependent kinase 9; assay: Protac activity at CRBN/CDK2/CDK9 in AR-negative human PC3 cells assessed as CDK9 degradation at 250 nM preincubated with FN-1501 for 2 hrs and measured after 8 hrs by Western blot analysis; format: cell-based; conditions: PC-3; method in brief: as §1
[20] = system: PC-3; assay: Induction of cell cycle arrest in human PC3 cells assessed as accumulation at G2/M phase at 1 uM after 48 hrs by propidium iodide staining based flow cytometry (reference value: 22.24%); format: functional
[21] = biological target: T1, Protein cereblon/Cyclin-dependent kinase 2/Cyclin-dependent kinase 9; assay: Protac activity at CRBN/CDK2/CDK9 in AR-negative human PC3 cells assessed as induction of CDK9 protein degradation after 24 hrs by Western blot analysis; format: cell-based; method in brief: as §4
[22] = biological target: T1, Protein cereblon/Cyclin-dependent kinase 2/Cyclin-dependent kinase 9; assay: Protac activity at CRBN/CDK2/CDK9 in human 22Rv1 cells assessed as CDK9 degradation at 0.25 to 10 uM after 12 hrs by Westernblot analysis; format: cell-based; conditions: CWR22R; method in brief: as §2
[23] = biological target: T1, Protein cereblon/Cyclin-dependent kinase 2/Cyclin-dependent kinase 9; assay: Protac activity at CRBN/CDK2/CDK9 in human 22Rv1 cells assessed as CDK2 degradation at 0.25 to 10 uM after 12 hrs by Westernblot analysis; format: cell-based; conditions: CWR22R; method in brief: as §2

Chain of CDK9/cyclin T1 (O60563 whole entry): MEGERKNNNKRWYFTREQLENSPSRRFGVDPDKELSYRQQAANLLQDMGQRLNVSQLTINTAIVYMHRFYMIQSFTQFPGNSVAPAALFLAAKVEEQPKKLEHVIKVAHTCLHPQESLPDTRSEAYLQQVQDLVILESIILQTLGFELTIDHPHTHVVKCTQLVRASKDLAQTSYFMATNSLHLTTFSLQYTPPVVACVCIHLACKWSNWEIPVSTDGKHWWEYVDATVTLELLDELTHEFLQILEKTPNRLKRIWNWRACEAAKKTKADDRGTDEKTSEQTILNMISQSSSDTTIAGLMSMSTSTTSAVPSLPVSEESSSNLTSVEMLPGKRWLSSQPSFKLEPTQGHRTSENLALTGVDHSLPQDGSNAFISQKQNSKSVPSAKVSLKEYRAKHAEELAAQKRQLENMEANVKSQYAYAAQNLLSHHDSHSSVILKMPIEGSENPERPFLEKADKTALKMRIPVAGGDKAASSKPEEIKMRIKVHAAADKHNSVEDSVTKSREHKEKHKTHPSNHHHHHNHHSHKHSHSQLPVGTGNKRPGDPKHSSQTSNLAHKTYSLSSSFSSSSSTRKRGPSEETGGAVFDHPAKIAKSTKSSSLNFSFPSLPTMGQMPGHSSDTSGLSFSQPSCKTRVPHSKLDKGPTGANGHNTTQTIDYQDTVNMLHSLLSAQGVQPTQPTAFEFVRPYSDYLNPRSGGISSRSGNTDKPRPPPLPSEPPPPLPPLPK
Chain of CDK9/cyclin T1 (P50750 whole entry): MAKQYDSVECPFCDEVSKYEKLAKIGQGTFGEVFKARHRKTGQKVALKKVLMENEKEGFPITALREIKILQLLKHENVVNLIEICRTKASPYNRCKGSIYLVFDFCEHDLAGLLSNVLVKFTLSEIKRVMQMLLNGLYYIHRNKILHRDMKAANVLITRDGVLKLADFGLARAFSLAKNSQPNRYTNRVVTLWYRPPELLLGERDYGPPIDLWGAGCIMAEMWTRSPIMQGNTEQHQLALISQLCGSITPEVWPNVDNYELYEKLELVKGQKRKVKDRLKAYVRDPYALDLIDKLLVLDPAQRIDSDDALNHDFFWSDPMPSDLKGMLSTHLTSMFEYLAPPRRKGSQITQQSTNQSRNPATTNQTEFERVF

Structure (SMILES): O=C(CCC(=O)N1CCN(Cc2ccc(NC(=O)c3n[nH]cc3Nc3ncnc4[nH]ccc34)cc2)CC1)NCCNc1cccc2c1C(=O)N(C1CCC(=O)NC1=O)C2=O (stereo not given)
- Activity [1]: inactive
- Activity [2]: Active
- Activity [3]: Active
- IC50 [4]: 120 nM
- Activity [5]: Active
- Activity [6]: Active
- Activity [7]: Active
- IC50 [8]: 14.5 nM
- Activity [9]: > 80%
- Activity [10]: 53.95%
- Activity [11]: Active
- Activity ([12]; PC-3): Dose-dependent effect
- DC50 ([12]; pc-3): 62 nM
- Activity [13]: inactive
- Activity [14]: Active
- Activity [15]: Active
- Activity [16]: 22.13%
- Activity [17]: 36%
- Activity [18]: 11.24%
- Activity [19]: inactive
- Activity [20]: 36.82%
- Activity ([21]; PC-3): Dose-dependent effect
- DC50 ([21]; pc-3): 33 nM
- Activity [22]: Active
- Activity [23]: Active
